# Screening data: PubChem, The Scripps Research Institute Molecular Screening Center
# OX1R antag-1 = OX1R (human) antagonism | 330,000 tested, 1.8% active | OX1R-expressing cells, FRET antagonist read-out | AID 485270 | inhibition, % at 6.6 µM; in the data active = inhibition mostly above about 38%, no sharp cut-off; inactive = mostly below about 40%;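 note: 0% = agonist challenge alone and 100% = reference antagonist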
# Target sequence (O43613 whole entry, looked up): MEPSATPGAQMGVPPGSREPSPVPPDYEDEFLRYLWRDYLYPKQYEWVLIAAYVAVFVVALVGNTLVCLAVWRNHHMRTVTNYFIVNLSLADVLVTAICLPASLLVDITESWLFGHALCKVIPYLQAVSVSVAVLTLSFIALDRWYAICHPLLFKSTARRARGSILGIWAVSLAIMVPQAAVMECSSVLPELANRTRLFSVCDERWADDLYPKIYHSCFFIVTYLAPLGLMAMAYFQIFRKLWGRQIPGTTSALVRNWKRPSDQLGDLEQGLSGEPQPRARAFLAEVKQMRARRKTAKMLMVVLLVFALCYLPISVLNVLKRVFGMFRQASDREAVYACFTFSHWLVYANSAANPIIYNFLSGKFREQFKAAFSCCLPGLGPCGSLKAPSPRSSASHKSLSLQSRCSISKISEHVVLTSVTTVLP
# TAAR1 agonist = agonists of human TAAR1 | Q96RJ0 | CHO RD-HGA16 TAAR1, Fluo-8 calcium fluorescence; vehicle wells 0%, saturating PEA agonist 100% | activation, % at 3 µM | 360,000 tested, 0.99% active;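 active = activation above the mean activation of all test compounds in the run plus 3 SD, cut at about 38% in these data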
#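 Test system: RD-HGA16 (CHO) cells co-expressing Gα16 and hTAAR1 | Doses: Single dose, 3 µM | Schedule: 17-24 h seeding, 75 min 37 °C dye, 30 min RT | Evaluation: % activation from peak over basal fluorescence ratio, DMSO-to-PEA scaled | Technique: Kinetic Fluo-8 calcium fluorescence | Benchmarks: Low control DMSO, high control PEA (EC100)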
# GPR7 antag = human neuropeptides B/W receptor 1 antagonism | P48145 | GPR7-expressing cells, fluorescence antagonist assay | inhibition, % at 4.4 µM | 290,000 tested, 1.1% active; in the data active = inhibition above about 16%, passing the limit was not always enough;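 note: cells stimulated with the agonist NPW; 0% = agonist with vehicle and 100% = vehicle without agonist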
# TAAR1 antag = human TAAR1 antagonism; CHO RD-HGA16 TAAR1, Fluo-8 calcium fluorescence, antagonist; inhibition, % at 3 µM; 360,000 tested, 1.5% active;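 active = inhibition above a per-plate cutoff, the mean inhibition of test compounds on that plate plus 3 SD, cut at about 49% in these data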;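 note: 0% = DMSO plus EC80 beta-PEA response and 100% = DMSO alone without agonist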
#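 Test system: CHO RD-HGA16 cells bearing hTAAR1 | Reagent: β-PEA, EC80 | Compound dosing: 3 µM, single point | Schedule: Dye loading 75 min at 37 °C, then 30 min room temperature | Signal: Calcium fluorescence with Fluo-8 | Evaluation: Percent inhibition of PEA-evoked calcium signal, max/basal emission ratio | Control set: DMSO-only wells and EC80 β-PEA-stimulated wells | Repeats: Singlicate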
# OX1R antag-2 = blocks the human orexin 1 receptor; 330,000 tested, 0.43% active; O43613; inhibition, % at 5 µM; CHO/OX1R cells, Fluo-8 calcium fluorescence, orexin A;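 active = inhibition above its plate's threshold, mean inhibition of all tested compounds on the plate plus 3 SD, cut at about 37% in these data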;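 note: 0% = orexin A challenge wells and 100% = SB-334867-A antagonist wells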
# CHO parental Ca = counter-screen for OX1R antagonists: effect in parental CHO cells. inhibition, % at 5.6 µM. AID 463079. parental CHO-K1, ATP-induced calcium, Fluo-8 fluorescence. 330,000 tested, 0.63% active;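 active = inhibition above that plate's mean sample inhibition plus 3 SD, cut at about 26% in these data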;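 note: 0% = ATP-challenged DMSO wells and 100% = DMSO wells without ATP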
#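 Material: Parental CHO cells | Reagent: ATP | Compound dosing: Single nominal dose of 5.6 µM per compound | Detection: Intracellular calcium via Fluo-8 no-wash fluorescent dye | Read-out: % inhibition of ATP-induced calcium mobilization | Benchmarks: Low control ATP plus DMSO, high control DMSO only | Replicates: Singlicate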
# * = called active by the depositor; nt = no result shown. Most compounds without a hit are left out; they make up all but 4.6% or so of the library.
SMILES,OX1R antag-1,TAAR1 agonist,GPR7 antag,TAAR1 antag,OX1R antag-2,CHO parental Ca
O=C1Nc2ccc(Cl)cc2[C@@](C#CC2CC2)(C(F)(F)F)O1,20,nt,-24,nt,14,48*
NC(=Nc1ccc(Cl)cc1)c1ccccc1,13,43*,0,17,-5,-7
CCOC(=O)c1sc(NC(=O)C2CC(=O)N(c3ccc4c(c3)OCCO4)C2)nc1C (stereo not drawn),-5,2,nt,-2,-17,-7
O=C(NCc1cccnc1)C(=O)N/N=C/c1ccccc1[N+](=O)[O-],19,10,-9,-12,-6,-7
O=C1CC(N2CCN(S(=O)(=O)c3cccc(C(F)(F)F)c3)CC2)C(=O)N1Cc1ccccc1 (stereo not drawn),16,11,25*,14,-8,-12
O=C(NC1CC1)c1ccc2c(c1)N(Cc1ccc(Cl)cc1)CCS2,46*,-4,11,-10,-22,-35
O=C(CSc1nc2ncc(Cl)cc2[nH]1)Nc1ccccc1-c1ccccc1,35*,2,-9,-1,21,-19
COc1cc(CC(=O)OCC(=O)N2C(C)CCCC2C)cc(OC)c1OC (stereo not drawn),12,1,-3,-22,-16,-18
NC(=O)N/N=C/c1ccc([N+](=O)[O-])o1,66*,2,nt,-13,-3,4
COc1ccc(C(=O)CSc2ccc(-c3ccccc3)nn2)cc1,69*,1,-4,-16,7,-11
Cc1nnc(SC(C)C(=O)NC2CCCCC2)[nH]c1=O (stereo not drawn),nt,2,nt,15,nt,nt
COc1cc(/C=N\Nc2nncn2N)ccc1OC(C)=O,42,1,-9,-10,-13,-3
CCN(CC)CCOC(=O)c1ccc(NC(=O)c2ccc(Cl)c(S(=O)(=O)N3CCCCCC3)c2)cc1,31,8,-2,-13,-21,-15
CCOC(=O)[C@]12CCC=C1N(Cc1ccc(Cl)cc1Cl)C(=O)[C@H](CC(=O)NCc1cccs1)C2,nt,-2,nt,-22,nt,nt
NS(=O)(=O)Oc1ccccc1,12,10,-6,5,0,-1
CC1=CC(C)(C)N2C(=O)C3(NCCc4c3[nH]c3ccccc43)c3cc(C)cc1c32 (stereo not drawn),11,2,8,-15,-3,4
C/C=C/C(=O)N1c2ccc(C)cc2C(C)=CC1(C)C,17,2,-13,-46,-7,4
COC(=O)[C@H](C)NC(=O)Nc1cc(OC)ccc1OC,3,4,-17,-12,-1,-6
CCn1c(C)nc2cc(C(N)=O)ccc21,8,4,-7,6,-11,-8
CCCN1C=CC(=C/C=C(\C#N)C(=O)OCC)C=C1,73*,nt,8,nt,36,33*
Cn1ncc2c(N3CCC(Cc4ccccc4)CC3)ncnc21,58*,3,-11,18,-6,15
Cc1ccc(CN2CCSc3ccc(C(=O)N4CCOCC4)cc32)cc1,15,nt,-17,nt,-36,-30
Cc1nc(C)c(-c2ccn(S(=O)(=O)c3ccc(Cl)cc3)n2)o1,3,1,19*,-6,-23,-8
O[C@@H]1CN(CC2CCCCC2)[C@@H](c2ccccc2)C[C@H]1n1cc(-c2ccc(F)cc2)nn1,nt,8,nt,23,nt,nt
Cc1cccn2c(=O)c3cc(C(=O)NCCN4CCOCC4)c(=N)n(Cc4ccc(F)cc4)c3nc12,40*,-1,-9,-10,-16,-17
SMILES,OX1R antag-1,TAAR1 agonist,GPR7 antag,TAAR1 antag,OX1R antag-2,CHO parental Ca
Cc1ccc(NC(=O)c2ccc(Br)o2)c([N+](=O)[O-])c1,nt,-1,nt,-10,nt,nt
O=C(Nc1cccc(C(F)(F)F)c1)c1csc(-c2ccncc2)n1,26,-1,2,16,-53,-23
Cc1c(Cl)cccc1NC(=S)N1CCCN(Cc2ccc(F)cc2)C1,17,14,-4,20,2,33*
COc1cc(CNC2CCCC2)cc(Cl)c1OCc1ccccc1F,15,39*,9,27,6,21
O=C(NNC(=O)c1ccccc1O)c1ccc(-c2ccc([N+](=O)[O-])cc2)o1,55*,15,nt,41,3,17
Nc1scc2c(C(=O)N/N=C/c3ccc(Cl)cc3)nn(-c3ccccc3)c(=O)c12,47*,3,-5,24,-1,-2
O=C(CCN1CCN(Cc2ccccc2)CC1)Nc1ccc(OCc2ccccc2)cc1,16,19,11,-8,13,36*
Cc1ccc(-c2noc(CSc3nnnn3C3CCCCC3)n2)cc1,10,0,-18,-22,-16,38*
O=[N+]([O-])c1sccc1CS(=O)(=O)c1ccccc1,51*,0,-1,8,-1,-22
O=C(COC(=O)c1ccc(S(=O)(=O)N2CCCC2)cc1)Nc1cccc(F)c1,-2,12,nt,-11,3,9
O=C(Nc1ccc2oc(-c3cccnc3)nc2c1)c1ccco1,32,5,-12,19,-16,-15
Cc1cc(Br)cc(/C=N/NC(=O)c2ccc3c(c2)OCO3)c1O,64*,3,2,22,-7,-11
C=CCN1C(=O)CN=C1Nc1cccc(C)c1,9,12,-11,-11,-17,-8
Cc1ccc(-c2nc(CSCC(=O)N3CCCC3)c(C)o2)cc1,14,15,-3,-9,-10,-9
Cc1ccc(S(=O)(=O)CCC(=O)OCC(=O)c2cc(C)n(C)c2C)cc1,0,1,nt,-4,-26,-18
CC1C(=O)N(Cc2ccccc2F)c2ccccc2N1C(=O)c1c(F)cccc1F (stereo not drawn),15,5,29,52*,27,62*
CCN(c1ccc(F)cc1)S(=O)(=O)c1cccc2nsnc12,8,-2,-2,-22,-28,-8
CC1=C(C)/C(=N/OC(=O)c2cccc([N+](=O)[O-])c2)C=CC1=O,74*,nt,-3,nt,17,1
CC(=O)Nc1ccc(S(=O)(=O)Nc2ccc(S(=O)(=O)Nc3nccs3)cc2)cc1,7,1,-17,-7,1,9
